Test results published in ChEMBL document CHEMBL4229502, “Asperidines A-C, pyrrolidine and piperidine derivatives from the soil-derived fungus Aspergillus sclerotiorum PSU-RSPG178” (Bioorg Med Chem, 2018).
Calls of active or inactive are those of the source. The calls are words filed in the database; no cut-off is given here.

Experiments:
[1] = test system: Vero; test: Cytotoxicity against African green monkey Vero cells by GFP-based assay; type: cell-based; details: Chlorocebus sabaeus
Outline: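 Vero cell assay run in triplicate following a previously published method, with ellipticine as reference drug; IC50 reported.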

[2] = molecular target: T1, 3-hydroxy-3-methylglutaryl-coenzyme A reductase (Homo sapiens) (UniProt P04035); test: Inhibition of human HMG-CoA reductase catalytic domain at 200 uM using HMG-CoA as substrate measured every 20 secs for 10 mins relative to control
T1 sequence (whole entry): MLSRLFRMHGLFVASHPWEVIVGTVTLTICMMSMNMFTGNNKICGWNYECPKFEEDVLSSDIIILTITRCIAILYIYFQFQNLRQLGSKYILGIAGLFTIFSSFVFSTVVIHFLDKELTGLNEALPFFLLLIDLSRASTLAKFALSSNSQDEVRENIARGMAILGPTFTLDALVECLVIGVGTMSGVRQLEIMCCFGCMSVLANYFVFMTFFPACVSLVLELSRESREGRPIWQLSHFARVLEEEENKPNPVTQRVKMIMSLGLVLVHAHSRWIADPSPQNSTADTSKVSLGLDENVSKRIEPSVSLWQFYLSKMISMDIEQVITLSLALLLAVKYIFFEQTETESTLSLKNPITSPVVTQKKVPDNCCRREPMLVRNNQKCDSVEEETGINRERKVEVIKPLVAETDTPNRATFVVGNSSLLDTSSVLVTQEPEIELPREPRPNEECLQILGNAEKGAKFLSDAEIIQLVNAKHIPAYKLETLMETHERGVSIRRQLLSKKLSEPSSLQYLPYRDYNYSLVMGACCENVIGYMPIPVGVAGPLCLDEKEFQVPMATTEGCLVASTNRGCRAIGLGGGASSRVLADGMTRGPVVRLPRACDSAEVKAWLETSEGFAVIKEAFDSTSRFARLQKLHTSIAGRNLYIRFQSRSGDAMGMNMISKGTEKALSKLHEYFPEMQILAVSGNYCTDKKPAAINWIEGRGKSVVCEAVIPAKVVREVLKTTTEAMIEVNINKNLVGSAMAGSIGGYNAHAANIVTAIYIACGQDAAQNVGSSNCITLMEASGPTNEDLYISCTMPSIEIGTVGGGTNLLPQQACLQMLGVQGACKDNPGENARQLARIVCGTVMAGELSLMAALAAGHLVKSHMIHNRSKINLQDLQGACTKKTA
Outline: (§1)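 Cell-free kit assay: human HMGR catalytic domain added to buffer with NADPH and HMG-CoA to start the reaction at 37 °C. NADPH oxidation followed as A340 every 20 s for 10 min. Results expressed as percent inhibition of untreated control, n = 3.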

[3] = test system: Caco-2; test: Cytotoxicity against human Caco2 cells assessed as decrease in cell viability at 12.5 to 100 uM after 24 hrs by MTT assay; type: cell-based; details: caco-2, 24 h
Outline: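 Caco-2 cells (ATCC, passages 2–22, DMEM/F-12 with 10% FBS) were plated at 2.5 × 10^4 cells/well for 24 h, then exposed to 12.5, 25, 50, 75 and 100 µM for 24 h. After washing, cells got 5 mg/mL MTT for 4 h, crystals were dissolved in DMSO and A570 read. Viability is % of control, means ± S.E.M., n = 5.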

[4] = test system: Caco-2; test: Antioxidant activity in human Caco2 cells assessed as decrease in reactive oxygen species level after 24 hrs by DCFH-DA dye-based fluorescence assay; type: functional, cell-based
Outline: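 Caco-2 cells (ATCC, passages 2–22, DMEM/F-12 with 10% FBS) were exposed 24 h at 12.5–100 µM. They were then loaded with 10 µM DCFH-DA for 1 h at 37 °C in the dark and incubated 30 min without H2O2. Fluorescence was read at ex 495/em 527 nm. Means ± S.E.M., n = 3, vs untreated control cells.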

[5] = test system: Caco-2; test: Antioxidant activity in human Caco2 cells assessed as decrease in H2O2-induced reactive oxygen species level after 24 hrs by DCFH-DA dye-based fluorescence assay; type: functional, cell-based
Outline: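 Caco-2 cells (ATCC, passages 2–22, DMEM/F-12 with 10% FBS) were treated 24 h at 12.5–100 µM. They were loaded with 10 µM DCFH-DA for 1 h at 37 °C in the dark, then exposed to 0.5 mM H2O2 for 30 min and washed twice. Fluorescence was read at ex 495/em 527 nm. Means ± S.E.M., n = 3, vs H2O2-exposed control cells.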

[6] = molecular target: Cystic fibrosis transmembrane conductance regulator (Homo sapiens, UniProt P13569); test: Inhibition of CFTR-mediated forskolin-induced chloride secretion in human T84 cells after 15 mins by short-circuit current analysis; type: cell-based
Outline: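 T84 monolayers grown on 1 cm² porous inserts (500,000 cells/insert) until TEER > 1000 Ω·cm², then mounted in Ussing chambers. Symmetrical Krebs solution (pH 7.3, 10 mM glucose) was gassed with 95% O2/5% CO2 at 37 °C. Chloride secretion was stimulated with 20 µM forskolin, then compound added apically at varied concentrations. Short-circuit current recorded; IC50 from Hill equation.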

[7] = molecular target: T1, 3-hydroxy-3-methylglutaryl-coenzyme A reductase (Homo sapiens); test: Inhibition of human HMG-CoA reductase catalytic domain at 1 uM using HMG-CoA as substrate measured every 20 secs for 10 mins relative to control; outline: as §1

| inhibition [2] | IC50 [6] | inhibition [7] | inhibition [6] | SMILES | Activity [1] | Activity [3] | Activity [4] | Activity [5] | IC50 [1] |
| --- | --- | --- | --- | --- | --- | --- | --- | --- | --- |
| inactive | 58.6 µM |  |  | CCCCCCCCC[C@@H]1C[C@H](O)[C@H]2C[N@]1O[C@@H]2c1ccccc1 | Non-Toxic | Non-Toxic | Dose-dependent effect | Dose-dependent effect |  |
|  |  | 86% |  | CC[C@H](C)C(=O)O[C@H]1C[C@H](O)C=C2C=C[C@H](C)[C@H](CC[C@@H](O)C[C@@H](O)CC(=O)O)[C@H]21 |  |  |  |  |  |
|  |  |  |  | Cc1c2ccncc2c(C)c2c1[nH]c1ccccc12 [ELLIPTECINE] |  |  |  |  | 4.06 µM |
| 29% |  |  | Dose-dependent effect | CCCCCCCC[C@@H]1CC[C@H](O)[C@H](Cc2ccccc2)N1C |  | Non-Toxic | Dose-dependent effect | Dose-dependent effect | 51.5 µM |
